# Screening results from PubChem BioAssay.
# Rows were chosen to be rich in hits. Some 4.1% of all compounds tested hit in one or more screens of this group.
# Autophagy HCS = autophagy modulation, high-content screen; MEF GFP-LC3 puncta imaging; test concentration mostly 10 µM; calls only at 10 µM (by protocol); hit rate 0.98% among 190,000; AID 463193;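 active = percentage of spot-positive cells more than 3 SD above its plate mean, without a fluorescence outlier flag or 80% toxicity; inconclusive = no clear call, values can overlap the other calls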;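 also: spot-positive cell cutoff set from DMSO-treated cells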
# ROMK primary = modulators of human ROMK potassium channel. P48048. Tet-inducible ROMK, thallium flux fluorescence; actives lie on both sides. B-score at 10 µM. hit rate 2% among 130,000;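 active = signal ratio slope over the read window, or its plate-corrected B-score, at least 3 SD from the plate mean, either direction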;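 also: B-score of the F/F0 ratio slope over 7 to 12 s after thallium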
# Target sequence (P48048 whole entry, looked up): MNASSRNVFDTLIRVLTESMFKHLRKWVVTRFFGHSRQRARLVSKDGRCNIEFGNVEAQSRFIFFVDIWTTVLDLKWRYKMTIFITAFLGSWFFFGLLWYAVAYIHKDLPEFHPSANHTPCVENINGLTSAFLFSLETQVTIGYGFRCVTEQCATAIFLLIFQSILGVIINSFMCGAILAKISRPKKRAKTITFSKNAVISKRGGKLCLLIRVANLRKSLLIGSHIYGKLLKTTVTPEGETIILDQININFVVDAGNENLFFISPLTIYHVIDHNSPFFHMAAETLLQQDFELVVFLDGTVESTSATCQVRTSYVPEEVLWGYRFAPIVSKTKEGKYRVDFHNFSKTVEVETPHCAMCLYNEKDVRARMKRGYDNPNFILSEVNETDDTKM
# Cl transport mod = modulates chloride dependent transport by human KCC2; AID 1456; KCC2 cells, thallium flux FluoZin-2 fluorescence; hit rate 2.2% among 190,000; B-score of Tl+ flux slope (higher = more flux/activation; lower = inhibition) at 10 µM;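 active = thallium flux slope and its plate-corrected score both differing from the plate sample mean at a set confidence after two filtering rounds, in either direction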;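 also: slope of fluorescence scaled to starting intensity during 10 to 20 s after thallium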
# Dynein cargo inh = blocks dynein driven cargo transport along microtubules; 3617.4 mouse cells, GR-EGFP nuclear translocation imaging; test concentration mostly 20 µM; stimulated with dexamethasone, 1 µM; stronger effect = lower value; hit rate 0.47% among 220,000; z-score, hits read low; AID 1381;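 active = plate z-score of nuclear minus cytoplasmic receptor signal below a set negative limit, without overly bright fluorescence or cell loss, cut at about -3.5 in these data, passing the limit was not always enough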;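 also: z-score of nuclear minus cytoplasmic ring GR-EGFP intensity difference per well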
#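 Buffer or medium – tet-free medium with charcoal-stripped serum · Signal – automated 10x imaging of fixed Hoechst-stained cells · Also added – dexamethasone agonist, 1.0 µM final, for 30 min · Incubation – induction 48 h, compound 1 h, agonist 30 min · Read-out – GR-EGFP nuclear translocation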
# Redox H2O2 prof = compounds producing H2O2 with reducing agent – biochemical, NIH compound library profiling, artefact control for MLSCN library redox annotation, primary screen | activation, % at 10 µM | DTT-dependent redox cycling H2O2, phenol red/HRP absorbance; 100% = 100 µM peroxide control, 0% = buffer | hit rate 0.03% among 200,000;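 active = activation of at least 50% relative to the plate's high and low controls in the primary single-dose screen; inactive = activation below 50%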;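 also: compound incubated with DTT at 0.8 mM final as the reducing agent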
# KCC2 sec1 = KCC2 (human) modulation, secondary assay. AID 1713. hit rate 15% among 3,700. normalised thallium flux (F/F0 slope) at 10 µM. HEK293-KCC2, thallium flux, FluoZin2 fluorescence; stronger effect = higher value. shares compounds with Cl transport mod;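 active = thallium flux slope above the same plate's solvent-only control mean plus 3 SD; inconclusive = the two replicate wells disagree; inactive = no significant difference from solvent-only control wells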
# KCC2 bumet counter = bumetanide-insensitive thallium flux in KCC2 cells with ouabain, counter-screen; normalized thallium flux at 10 µM; shares compounds with Cl transport mod; HEK293-KCC2 + bumetanide/ouabain, thallium flux FluoZin2; stronger effect = higher value; hit rate 49% among 3,700;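 active = thallium entry rate above the same plate's blocked-transporter control wells by more than 3 SD; inconclusive = the two repeat wells disagree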;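 also: raw slope of fluorescence over initial fluorescence between 10 and 20 s after thallium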
# KCC2 secondary2 = confirmation of human KCC2 transport modulators; HEK293-KCC2, thallium flux FluoZin2 fluorescence; actives lie on both sides; F/F0 rise rate, 10–20 s post-thallium; normalized thallium flux at 10 µM; shares compounds with Cl transport mod; hit rate 23% among 3,700;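 active = thallium flux slope more than 3 SD above or below the plate's solvent-only control mean, mostly below; inconclusive = the two repeat wells disagreed; inactive = no significant shift from solvent-only controls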;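 also: raw slope with 0.1% DMSO as baseline and bumetanide as block control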
# HEK counter1 = acts in parental HEK cells, KCC2 counter-screen; thallium flux rate (normalised fluorescence) at 10 µM; shares compounds with Cl transport mod; HEK293 parental cells, thallium flux FluoZin2, ouabain; baseline-ratio fluorescence slope, 10–20 s after thallium; AID 1716; hit rate 46% among 3,700;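 active = thallium flux rate significantly above the same plate's solvent-only control wells, beyond their mean plus 3 SD; inconclusive = the two replicate wells gave conflicting results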
# KCC2 ouabain = modulates human KCC2 on retest with ouabain; HEK293-KCC2, thallium flux FluoZin2 fluorescence; bidirectional: low = inhibitor, high = activator; AID 1717; shares compounds with Cl transport mod; raw Tl+ flux slope (below DMSO = inhibition, above = activation) at 10 µM; hit rate 48% among 3,700;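 active = thallium flux slope beyond 3 SD from same-plate DMSO control mean in most replicates, usually higher, sometimes lower; inconclusive = repeat tests gave conflicting results; inactive = no significant difference from controls in most replicates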;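 also: slope of initial-normalized fluorescence between seconds 10 and 20 after thallium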
# HEK counter2 = parental HEK flux effect, counter-screen 2 | shares compounds with Cl transport mod | HEK293 parental, thallium flux FluoZin-2 fluorescence slope | thallium flux slope at 10 µM | hit rate 33% among 3,700;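 active = thallium flux slope above the same plate's solvent-control mean plus 3 SD in both duplicate wells; inconclusive = duplicate wells that disagreed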;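 also: run without ouabain in cells lacking the KCC2 cotransporter; slope of fluorescence scaled to its starting value between 10 and 20 s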
# An asterisk follows results filed as active; i = inactive; ? = inconclusive; . = not tested or not shown; + = active, no number.
SMILES,Autophagy HCS,ROMK primary,Cl transport mod,Dynein cargo inh,Redox H2O2 prof,KCC2 sec1,KCC2 bumet counter,KCC2 secondary2,HEK counter1,KCC2 ouabain,HEK counter2
CCOc1cccc(-c2nnc3sc(COc4ccc(Cl)cc4)nn23)c1,i,.,-3.6*,-0.95,0,0.019,0.0046,0.028,0.0072,0.014,0.01
O=C(Nc1cccc(C(=O)O)c1)/C(=C\c1ccccc1)NC(=O)c1cccc2ccccc12,i,0.43,-0.24,0.18,0,.,.,.,.,.,.
Cc1ccc2nc(N3CCN(Cc4ccc(F)cc4)C3=O)c(C)cc2c1,i,-2.1,.,-0.79,-1,0.016,0.0051,0.024*,0.007,0.013,0.0099
C=C1c2cc3c(cc2NC(=S)N1Cc1ccccc1)OCO3,.,.,53*,2.4,.,0.016*,0.099*,0.032,0.035*,0.047*,0.016*
Clc1ccc(Nc2nc(NCCN3CCOCC3)nc(N3CCOCC3)n2)cc1,i,.,1.2,-1.8,0,.,.,.,.,.,.
Cc1ccc2cc(C(c3nnnn3C(C)(C)C)N3CCCCCC3)c(=O)[nH]c2c1 (stereo unspecified),i,0.46,.,-1.7,-1,0.0091,0.0068,0.03,0.0069,0.025,0.011
O=C1c2cccc3c([N+](=O)[O-])ccc(c23)C(=O)N1Cc1cccnc1,i,-2.7,-5*,-0.34,0,0.0041*,?,0.026*,0.0058*,0.014*,0.0084*
CC(C)(C)C1CCc2onc(C(=O)Nc3cccnc3)c2C1 (stereo unspecified),i,.,6.5*,0.99,0,0.0068,0.0045,0.03,0.0081,0.019,0.011
CCOC(=O)c1cc(C#N)c(SC)nc1C,.,.,0.68,-0.29,.,.,.,.,.,.,.
Cc1nn(-c2ccc(F)cc2)c(Cl)c1/C=C(\CCC(=O)O)c1nc2ccccc2s1,i,.,-9.4*,0.5,-7,?,?,0.018*,0.0059*,0.0093*,?
Cc1ccc(-n2nc(C)c(=O)c(-c3ccccc3)c2NC(=O)C(C)C)cc1,.,.,-0.024,-0.36,.,.,.,.,.,.,.
COc1ccccc1C(=O)N(CCC1CCCN1C)c1nc2ccccc2s1 (stereo unspecified),i,-0.96,-0.05,0.83,-1,.,.,.,.,.,.
O=C(O)CC/C(=C\c1cccc(NC(=O)c2ccccc2Cl)c1)c1nc2ccccc2s1,i,0.37,-2.3*,1,0,0.007,0.0051,?,0.0077,?,0.012
O=C(Cn1nc(CNc2ccc(Cl)cc2)[n+]2c1CCCCC2)c1ccccc1,i,.,1.2,0.23,0,.,.,.,.,.,.
Cc1ccccc1N(CC(=O)NCCSc1ccccn1)S(=O)(=O)c1ccccc1,i,-0.018,-2.9*,-0.91,0,0.008,0.006,0.031,0.007,0.019,0.0098
CC(C)Cc1c2c([nH]c(=S)c1C#N)CCCC2,i,-0.0032,27*,-0.05,0,0.019*,0.068*,0.037,0.034*,0.058*,0.014*
COc1ccc(Cl)cc1-c1nc(SCC(N)=O)n[nH]1,.,.,-1.1,-0.056,.,.,.,.,.,.,.
CCOC(=O)N1CCN(C(=O)CSc2ccc(-c3ccccc3)nn2)CC1,i,0.33,-4.2*,0.14,-1,0.0095,?,0.028*,0.0071,0.014*,0.011
Cc1cc(=O)n2[nH]c(CCC(=O)O)nc2n1,.,0.78,-0.27,0.46,.,.,.,.,.,.,.
Cc1ccccc1C(=O)NC(=S)NCCC1=CCCCC1,i,-0.98,4.4*,0.72,0,0.011,0.016*,0.034,0.026*,0.027*,?
CCCCCCCCCC(=O)NNC(=O)c1c(O)c2ccccc2n(CCC)c1=O,i,-0.014,3.9*,0.57,0,0.015,0.0099*,0.03,0.0092*,0.018,0.012
CCCCC(CC(O)COCCC)c1n[nH]c(=S)n1-c1ccccc1 (stereo unspecified),i,-0.75,-0.013,1.7,0,.,.,.,.,.,.
O=C(CSc1cccc2cccnc12)N1CCCC1,i,.,22*,-0.14,0,0.0056,0.033*,0.029,0.026*,0.037*,0.016*
Cc1nn(C(=O)CCCn2cc([N+](=O)[O-])cn2)c(C)c1Cl,i,0.04,-0.78,-0.16,-1,.,.,.,.,.,.
NS(=O)(=O)c1ccc(CCn2c(=S)[nH]c3ccccc3c2=O)cc1,.,.,0.26,2.5,.,.,.,.,.,.,.
SMILES,Autophagy HCS,ROMK primary,Cl transport mod,Dynein cargo inh,Redox H2O2 prof,KCC2 sec1,KCC2 bumet counter,KCC2 secondary2,HEK counter1,KCC2 ouabain,HEK counter2
O=c1c2ccccc2nc(-c2ccc(F)cc2)n1NCc1ccccc1O,i,0.73,0.18,-0.24,1,.,.,.,.,.,.
COc1ccc(CN2CCN(Cc3csc(C(C)=O)c3)CC2CCO)c(C)c1C (stereo unspecified),i,-0.92,0.52,0.077,0,.,.,.,.,.,.
CCc1nnc(NC(=S)Nc2ccccc2)s1,i,.,3.4,-0.048,0,.,.,.,.,.,.
N=C1S/C(=C\c2ccc(-c3cccc(Cl)c3)o2)C(=O)N1c1nccs1,+,.,6.6*,-0.88,1,0.0073,0.0089*,0.032,0.015*,0.022,0.017*
Cc1ccc(C)c(N(C(=O)CCC(=O)Nc2cc(C)on2)C(C(=O)NC2CCCC2)c2ccco2)c1 (stereo unspecified),i,.,-4.3*,0.51,1,?,0.0043,?,0.0067,0.015,0.009
COc1ccc(N(CC(=O)Nc2cccc(C)c2C)S(=O)(=O)c2c(C)n[nH]c2C)cc1,i,-1.2,.,-1.4,0,0.019,0.0051,0.024*,0.0075,0.015,0.01
COc1ccc(C(=O)NC(=S)NNC(=O)c2ccc3ccccc3n2)cc1,.,.,57*,-0.022,.,?,0.072*,?,0.067*,0.063*,0.042*
CC(=O)c1ccc(Nc2nc(=O)c3cccnc3s2)cc1,i,0.025,.,0.55,0,.,.,.,.,.,.
O=C(CN1C(=O)C2C3CCC(C3)C2C1=O)N1CCN(Cc2ccccc2)CC1 (stereo unspecified),i,-0.0076,.,0.47,0,.,.,.,.,.,.
CC(C)OC(=O)c1cc2c(=O)[nH]c(C(Cl)(Cl)Cl)nc2o1,i,-0.27,-1.6,-0.7,0,.,.,.,.,.,.
N#C/C(=C/c1cccn1-c1cccc(C(=O)O)c1)c1ccc(F)cc1,i,-0.032,-2.2,-0.38,-1,.,.,.,.,.,.
CC1CCCN(C(=O)CCCn2c(=S)[nH]c3ccccc3c2=O)C1 (stereo unspecified),i,-0.0087,3.2*,-1.4,0,0.007,0.0099*,0.032,0.0099*,?,0.012*
CCOC(=O)CC(=O)c1[nH]c(C)c(C(=O)OCC)c1C,i,0.45,-0.23,0.31,-1,.,.,.,.,.,.
